In brackets after ≈: the same amount, converted by molar mass.
Assays:
Assay type in all cases: functional
[1] = test system: Staphylococcus aureus; test: Antibacterial activity against vancomycin-, methicillin-resistant Staphylococcus aureus VRS1 by broth microdilution method
Outline: (§1)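 VISA and VRSA strains from the NARSA repository were tested separately from the surveillance isolates. MICs by CLSI broth microdilution in frozen trays with serial dilutions. Quality-control strains run in parallel. Susceptibility categories follow CLSI breakpoints, and methicillin resistance was assigned from the oxacillin MIC.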

[2] = test system: Enterococcus faecium; test: Antibacterial activity against vancomycin-resistant and teichoplanin-susceptible Enterococcus faecium clinical isolate by broth microdilution method
Outline: (§2)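 MICs by CLSI broth microdilution in frozen trays pre-loaded with serial dilutions of each agent. Quality-control strains run in parallel: E. faecalis ATCC 29212 and ATCC 51299, S. aureus ATCC 29213, S. pneumoniae ATCC 49619. Comparator susceptibility categories follow CLSI breakpoints. Methicillin resistance in staphylococci assigned from the oxacillin MIC.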

[3] = test system: Staphylococcus capitis; test: Antibacterial activity against methicillin-resistant coagulase-negative Staphylococcus capitis clinical isolate by broth microdilution method; outline: as §2
[4] = test system: Streptococcus equinus; test: Antibacterial activity against Streptococcus bovis clinical isolate by broth microdilution method
Outline: (§3)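 MIC by CLSI broth microdilution in frozen microtiter trays holding serial dilutions of each agent, prepared from standard laboratory powders. E. faecalis ATCC 29212 and ATCC 51299, S. aureus ATCC 29213 and S. pneumoniae ATCC 49619 run in parallel as quality-control strains. Comparator susceptibility interpreted with CLSI breakpoints.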

[5] = test system: Staphylococcus hominis; test: Antibacterial activity against methicillin-susceptible coagulase-negative Staphylococcus hominis clinical isolate by broth microdilution method; outline: as §2
[6] = test system: Staphylococcus warneri; test: Antibacterial activity against methicillin-susceptible coagulase-negative Staphylococcus warneri clinical isolate by broth microdilution method; outline: as §2
[7] = test system: Staphylococcus epidermidis; test: Antibacterial activity against methicillin-resistant coagulase-negative Staphylococcus epidermidis clinical isolate by broth microdilution method; outline: as §2
[8] = test system: Streptococcus pneumoniae; test: Antibacterial activity against penicillin resistant Streptococcus pneumoniae clinical isolate by broth microdilution method; outline: as §2
[9] = test system: Streptococcus pneumoniae; test: Antibacterial activity against penicillin intermediate Streptococcus pneumoniae clinical isolate by broth microdilution method; outline: as §2
[10] = test system: Staphylococcus; test: Antibacterial activity against daptomycin-nonsusceptible coagulase-negative Staphylococcus isolate 1285835 by broth microdilution method; outline: as §3
[11] = test system: Staphylococcus capitis; test: Antibacterial activity against methicillin-susceptible coagulase-negative Staphylococcus capitis clinical isolate by broth microdilution method; outline: as §2
[12] = test system: Staphylococcus aureus; test: Antibacterial activity against vancomycin-, methicillin-resistant Staphylococcus aureus VRS3 by broth microdilution method; outline: as §1
[13] = test system: Staphylococcus cohnii; test: Antibacterial activity against methicillin-resistant coagulase-negative Staphylococcus cohnii clinical isolate by broth microdilution method; outline: as §2
[14] = test system: Staphylococcus aureus; test: Antibacterial activity against vancomycin-intermediate methicillin-resistant Staphylococcus aureus NRS17 by broth microdilution method; outline: as §1
[15] = test system: Streptococcus agalactiae; test: Antibacterial activity against Streptococcus agalactiae clinical isolate by broth microdilution method; outline: as §3
[16] = test system: Mammaliicoccus sciuri; test: Antibacterial activity against methicillin-susceptible coagulase-negative Staphylococcus sciuri clinical isolate by broth microdilution method; outline: as §2
[17] = test system: Mammaliicoccus sciuri; test: Antibacterial activity against methicillin-resistant coagulase-negative Staphylococcus sciuri clinical isolate by broth microdilution method; outline: as §2
[18] = Antibacterial activity against Streptococcus sp. Group C clinical isolate by broth microdilution method; outline: as §3
[19] = test system: Staphylococcus capitis; test: Antibacterial activity against daptomycin-nonsusceptible Staphylococcus capitis isolate 1285355 by broth microdilution method; outline: as §3
[20] = test system: Staphylococcus warneri; test: Antibacterial activity against methicillin-resistant coagulase-negative Staphylococcus warneri clinical isolate by broth microdilution method; outline: as §2
[21] = test system: Staphylococcus simulans; test: Antibacterial activity against methicillin-resistant coagulase-negative Staphylococcus simulans clinical isolate by broth microdilution method; outline: as §2
[22] = test system: Staphylococcus hominis; test: Antibacterial activity against methicillin-resistant coagulase-negative Staphylococcus hominis clinical isolate by broth microdilution method; outline: as §2
[23] = test system: Streptococcus sp.; test: Antibacterial activity against Streptococcus sp. clinical isolate by broth microdilution method
Outline: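 MIC by CLSI broth microdilution in frozen microtiter trays holding serial dilutions of each agent, prepared from standard laboratory powders. Comparator susceptibility interpreted with CLSI breakpoints.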

[24] = test system: Staphylococcus cohnii; test: Antibacterial activity against methicillin-susceptible coagulase-negative Staphylococcus cohnii clinical isolate by broth microdilution method; outline: as §2
[25] = test system: Staphylococcus xylosus; test: Antibacterial activity against methicillin-resistant coagulase-negative Staphylococcus xylosus clinical isolate by broth microdilution method; outline: as §2
[26] = test system: Staphylococcus simulans; test: Antibacterial activity against methicillin-susceptible coagulase-negative Staphylococcus simulans clinical isolate by broth microdilution method; outline: as §2
[27] = test system: Staphylococcus; test: Antibacterial activity against methicillin-susceptible coagulase-negative unspeciated Staphylococcus clinical isolate by broth microdilution method; outline: as §2
[28] = test system: Staphylococcus aureus; test: Antibacterial activity against methicillin-resistant Staphylococcus aureus
[29] = Antibacterial activity against Streptococcus sp. Group G clinical isolate by broth microdilution method; outline: as §3
[30] = test system: Staphylococcus haemolyticus; test: Antibacterial activity against methicillin-susceptible coagulase-negative Staphylococcus haemolyticus clinical isolate by broth microdilution method; outline: as §2
[31] = test system: Enterococcus faecalis; test: Antibacterial activity against vancomycin- and teichoplanin-nonsusceptible Enterococcus faecalis clinical isolate by broth microdilution method; outline: as §2
[32] = test system: Streptococcus mitis; test: Antibacterial activity against Streptococcus mitis clinical isolate by broth microdilution method; outline: as §3
[33] = test system: Streptococcus constellatus; test: Antibacterial activity against Streptococcus constellatus clinical isolate by broth microdilution method; outline: as §3
[34] = test system: Staphylococcus haemolyticus; test: Antibacterial activity against methicillin-resistant coagulase-negative Staphylococcus haemolyticus clinical isolate by broth microdilution method; outline: as §2
[35] = test system: Enterococcus faecalis; test: Antibacterial activity against vancomycin-resistant and teichoplanin-susceptible Enterococcus faecalis clinical isolate by broth microdilution method; outline: as §2
[36] = test system: Streptococcus sanguinis; test: Antibacterial activity against Streptococcus sanguinis clinical isolate by broth microdilution method; outline: as §3
[37] = test system: Staphylococcus aureus; test: Antibacterial activity against methicillin-susceptible Staphylococcus aureus clinical isolate by broth microdilution method; outline: as §2
[38] = test system: Staphylococcus; test: Antibacterial activity against methicillin-resistant coagulase-negative unspeciated Staphylococcus clinical isolate by broth microdilution method; outline: as §2
[39] = test system: Staphylococcus epidermidis; test: Antibacterial activity against methicillin-susceptible coagulase-negative Staphylococcus epidermidis clinical isolate by broth microdilution method; outline: as §2

CN[C@H](CC(C)C)C(=O)N[C@H]1C(=O)N[C@@H](CC(N)=O)C(=O)N[C@H]2C(=O)N[C@H]3C(=O)N[C@H](C(=O)N[C@H](C(=O)O)c4cc(O)cc(O)c4-c4cc3ccc4O)[C@H](O)c3ccc(c(Cl)c3)Oc3cc2cc(c3O[C@@H]2O[C@H](CO)[C@@H](O)[C@H](O)[C@H]2O[C@H]2C[C@](C)(N)[C@H](O)[C@H](C)O2)Oc2ccc(cc2Cl)[C@H]1O [VANCOMYCIN]
MIC [1]: > 32 µg/mL
MIC50 [2]: 128 µg/mL (≈ 88.3 µM)
MIC90 [2]: 512 µg/mL (≈ 353 µM)
MIC50 [3]: 2 µg/mL (≈ 1.38 µM)
MIC90 [3]: 2 µg/mL (≈ 1.38 µM)
MIC50 [4]: 0.5 µg/mL (≈ 0.345 µM)
MIC90 [4]: 0.5 µg/mL (≈ 0.345 µM)
MIC50 [5]: 1 µg/mL (≈ 0.69 µM)
MIC90 [5]: 2 µg/mL (≈ 1.38 µM)
MIC50 [6]: 1 µg/mL (≈ 0.69 µM)
MIC90 [6]: 2 µg/mL (≈ 1.38 µM)
MIC50 [7]: 2 µg/mL (≈ 1.38 µM)
MIC90 [7]: 2 µg/mL (≈ 1.38 µM)
MIC [8]: 0.25 µg/mL (≈ 0.173 µM)
MIC50 [8]: 0.25 µg/mL (≈ 0.173 µM)
MIC90 [8]: 0.5 µg/mL (≈ 0.345 µM)
MIC [9]: 0.25 µg/mL (≈ 0.173 µM)
MIC50 [9]: 0.25 µg/mL (≈ 0.173 µM)
MIC90 [9]: 0.5 µg/mL (≈ 0.345 µM)
MIC [10]: 2 µg/mL (≈ 1.38 µM)
MIC50 [11]: 1 µg/mL (≈ 0.69 µM)
MIC90 [11]: 2 µg/mL (≈ 1.38 µM)
MIC [12]: > 32 µg/mL
MIC50 [13]: 2 µg/mL (≈ 1.38 µM)
MIC90 [13]: 2 µg/mL (≈ 1.38 µM)
MIC [14]: 8 µg/mL (≈ 5.52 µM)
MIC50 [15]: 0.5 µg/mL (≈ 0.345 µM)
MIC90 [15]: 0.5 µg/mL (≈ 0.345 µM)
MIC50 [16]: 1 µg/mL (≈ 0.69 µM)
MIC90 [16]: 2 µg/mL (≈ 1.38 µM)
MIC50 [17]: 2 µg/mL (≈ 1.38 µM)
MIC90 [17]: 2 µg/mL (≈ 1.38 µM)
MIC [18]: 0.25 µg/mL (≈ 0.173 µM)
MIC50 [18]: 0.25 µg/mL (≈ 0.173 µM)
MIC90 [18]: 0.5 µg/mL (≈ 0.345 µM)
MIC [19]: 2 µg/mL (≈ 1.38 µM)
MIC50 [20]: 2 µg/mL (≈ 1.38 µM)
MIC90 [20]: 2 µg/mL (≈ 1.38 µM)
MIC50 [21]: 2 µg/mL (≈ 1.38 µM)
MIC90 [21]: 2 µg/mL (≈ 1.38 µM)
MIC50 [22]: 2 µg/mL (≈ 1.38 µM)
MIC90 [22]: 2 µg/mL (≈ 1.38 µM)
MIC50 [23]: 0.5 µg/mL (≈ 0.345 µM)
MIC90 [23]: 0.5 µg/mL (≈ 0.345 µM)
MIC50 [24]: 1 µg/mL (≈ 0.69 µM)
MIC90 [24]: 2 µg/mL (≈ 1.38 µM)
MIC50 [25]: 2 µg/mL (≈ 1.38 µM)
MIC90 [25]: 2 µg/mL (≈ 1.38 µM)
MIC50 [26]: 1 µg/mL (≈ 0.69 µM)
MIC90 [26]: 2 µg/mL (≈ 1.38 µM)
MIC50 [27]: 1 µg/mL (≈ 0.69 µM)
MIC90 [27]: 2 µg/mL (≈ 1.38 µM)
MIC50 [28]: 0.69 µM (≈ 1 µg/mL)
MIC [29]: 0.25 µg/mL (≈ 0.173 µM)
MIC50 [29]: 0.25 µg/mL (≈ 0.173 µM)
MIC90 [29]: 0.5 µg/mL (≈ 0.345 µM)
MIC50 [30]: 1 µg/mL (≈ 0.69 µM)
MIC90 [30]: 2 µg/mL (≈ 1.38 µM)
MIC50 [31]: 512 µg/mL (≈ 353 µM)
MIC90 [31]: > 512 µg/mL
MIC50 [32]: 0.5 µg/mL (≈ 0.345 µM)
MIC90 [32]: 0.5 µg/mL (≈ 0.345 µM)
MIC50 [33]: 0.5 µg/mL (≈ 0.345 µM)
MIC90 [33]: 0.5 µg/mL (≈ 0.345 µM)
MIC50 [34]: 2 µg/mL (≈ 1.38 µM)
MIC90 [34]: 2 µg/mL (≈ 1.38 µM)
MIC [35]: 32 µg/mL (≈ 22.1 µM)
MIC50 [36]: 0.5 µg/mL (≈ 0.345 µM)
MIC90 [36]: 0.5 µg/mL (≈ 0.345 µM)
MIC50 [37]: 1 µg/mL (≈ 0.69 µM)
MIC90 [37]: 1 µg/mL (≈ 0.69 µM)
MIC50 [38]: 2 µg/mL (≈ 1.38 µM)
MIC90 [38]: 2 µg/mL (≈ 1.38 µM)
MIC50 [39]: 1 µg/mL (≈ 0.69 µM)
MIC90 [39]: 2 µg/mL (≈ 1.38 µM)
